Where “and” joins values, the source holds several entries; their conditions need not be identical. Equal entries are not always repeated. Calls of active or inactive are those of the source. The rule behind the calls is not given here.
How the values were obtained:
[1] = Cytotoxicity against human SKOV3 cells assessed as growth inhibition using compound dissolved in DMSO after 48 hrs by SRB assay; assay type: functional; settings: SK-OV-3, 48 h
Summary of the method: (§1)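 Cells kept at 37 °C, 5% CO2, up to passage 15. Plated at 7500 cells/well in DMEM with 5% FBS and 1% gentamycin, grown 24 h, then given 10-fold serial dilutions for 48 h. Fixed with 10% TCA (final), SRB-stained, read at 540 nm, normalized at 630 nm. GI50 is the concentration halving net protein staining versus controls, taken from optical density data.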

NCI-H460 [2] = assay: Cytotoxicity against human NCI-H460 cells assessed as growth inhibition using compound dissolved in DMSO after 48 hrs by SRB assay; assay type: functional; settings: NCI-H460, 48 h; summary of the method: as §1
[3] = Cytotoxicity against human DU145 cells assessed as growth inhibition using compound dissolved in DMSO after 48 hrs by SRB assay; assay type: functional; settings: DU-145, 48 h; summary of the method: as §1
[4] = Cytotoxicity against human SKOV3 cells assessed as growth inhibition using compound dissolved in water after 48 hrs by SRB assay; assay type: functional; settings: SK-OV-3, 48 h; summary of the method: as §1
NCI-H460 [5] = assay: Cytotoxicity against human NCI-H460 cells assessed as growth inhibition using compound dissolved in water after 48 hrs by SRB assay; assay type: functional; settings: NCI-H460, 48 h; summary of the method: as §1
[6] = Cytotoxicity against human DU145 cells assessed as growth inhibition using compound dissolved in water after 48 hrs by SRB assay; assay type: functional; settings: DU-145, 48 h; summary of the method: as §1
Leucine aminopeptidase [7] = biological target: T1, Leucine aminopeptidase (Sus scrofa, UniProt Q29571); assay: Prodrug conversion assessed as porcine leucine aminopeptidase-mediated compound cleavage at 25 hrs using 0.12 units of enzyme by HPLC analysis; assay type: ADME; settings: pig
T1 sequence (Q29571 whole entry): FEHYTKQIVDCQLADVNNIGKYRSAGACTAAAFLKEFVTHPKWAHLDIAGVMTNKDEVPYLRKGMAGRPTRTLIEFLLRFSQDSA
Summary of the method: (§2)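 Porcine kidney microsomal LAP; units defined with 24 mM L-leucine p-nitroanilide in 50 mM sodium phosphate pH 7.2 at 37 °C. Enzyme preincubated in the same buffer at 37 °C, then substrate added. Aliquots were quenched with acetonitrile on ice, centrifuged and run on C18 HPLC (acetonitrile/water, 0.05% TFA, 1.0 mL/min, 22 °C, diode-array UV). Cleavage % from the parent/prodrug peak-area ratio; amounts from calibration curves.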

Leucine aminopeptidase [8] = biological target: T1, Leucine aminopeptidase; assay: Prodrug conversion assessed as porcine leucine aminopeptidase-mediated compound cleavage by HPLC analysis; assay type: ADME; settings: pig; summary of the method: as §2
[9] = Cytotoxicity against human SKOV3 cells assessed as growth inhibition after 48 hrs by SRB assay; assay type: functional, SK-OV-3; summary of the method: as §1
NCI-H460 [10] = assay: Cytotoxicity against human NCI-H460 cells assessed as growth inhibition after 48 hrs by SRB assay; assay type: functional; summary of the method: as §1
[11] = Cytotoxicity against human DU145 cells assessed as growth inhibition after 48 hrs by SRB assay; assay type: functional, DU-145; summary of the method: as §1
Leucine aminopeptidase [12] = biological target: T1, Leucine aminopeptidase; assay: Drug level assessed as porcine leucine aminopeptidase-mediated compound formation treated with (Z)-N,N''-(3-Methoxy-6-(3,4,5-trimethoxystyryl)-1,2-phenylene)bis(2-aminoacetamide) after 25 hrs using 1.5 units of enzyme by HPLC analysis; assay type: ADME; settings: pig; summary of the method: as §2
Leucine aminopeptidase [13] = biological target: T1, Leucine aminopeptidase; assay: Drug level assessed as porcine leucine aminopeptidase-mediated compound formation treated with (Z)-N,N''-(3-Methoxy-6-(3,4,5-trimethoxystyryl)-1,2-phenylene)bis(2-aminoacetamide) after 25 hrs using 0.12 units of enzyme by HPLC analysis; assay type: ADME; settings: pig; summary of the method: as §2
Leucine aminopeptidase [14] = biological target: T1, Leucine aminopeptidase; assay: Drug level assessed as porcine leucine aminopeptidase-mediated compound formation treated with (Z)-N,N''-(3-Methoxy-6-(3,4,5-trimethoxystyryl)-1,2-phenylene)bis(2-aminoacetamide) after 25 hrs using 3.7 units of enzyme by HPLC analysis; assay type: ADME; settings: pig; summary of the method: as §2
Tubulin = Tubulin (Bos taurus, UniProt Q6B856+Q862L2+Q862F3); assay: Inhibition of bovine brain tubulin polymerization preincubated for 15 mins by spectrophotometric analysis
Summary of the method: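 Purified bovine brain tubulin, 1.0 mg/mL (10 μM), in 0.8 M monosodium glutamate pH 6.6 with 4% DMSO and varied compound. Temperature jumped from 0 to 30 °C; turbidity at 350 nm followed for 20 min.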

MDA-MB-231 [15] = assay: Induction of tumor-specific vascular damage in luciferase expressing human MDA-MB-231 cells xenografted in SCID mouse assessed as reduction in light emission at 80 mg/kg at 2 hrs post dose by bioluminescence imaging assay relative to control; assay type: functional; settings: MDA-MB-231, 2 h
MDA-MB-231 [16] = assay: Induction of tumor-specific vascular damage in luciferase expressing human MDA-MB-231 cells xenografted in SCID mouse assessed as reduction in light emission at 80 mg/kg at 4 hrs post dose by bioluminescence imaging assay (reference value: 22%); assay type: functional; settings: MDA-MB-231, 4 h
MDA-MB-231 [17] = assay: Induction of tumor-specific vascular damage in luciferase expressing human MDA-MB-231 cells xenografted in SCID mouse assessed as reduction in light emission at 80 mg/kg at 24 hrs post dose by bioluminescence imaging assay (reference value: 24%); assay type: functional; settings: MDA-MB-231, 24 h
Tubulin (Bos taurus) [18] = biological target: T2, Tubulin (Bos taurus) (UniProt Q6B856+Q862L2+Q862F3); assay: Displacement of [3H]colchicine from bovine brain tubulin at 1 uM after 10 mins by scintillation counting analysis
Summary of the method: (§3)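 1.0 μM tubulin with 5.0 μM [3H]colchicine and inhibitor at 1.0 or 5.0 μM. Buffer: 5% DMSO, 1.0 M monosodium glutamate pH 6.6, 0.5 mg/mL BSA, 0.1 M glucose-1-phosphate, 1.0 mM MgCl2, 1.0 mM GTP. Incubated 10 min at 37 °C, stopped with ice-cold water, collected on DEAE-cellulose filters and scintillation counted. Corrected for filter binding without tubulin; % inhibition against no-inhibitor controls.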

Tubulin (Bos taurus) [19] = biological target: T2, Tubulin (Bos taurus); assay: Displacement of [3H]colchicine from bovine brain tubulin at 5 uM after 10 mins by scintillation counting analysis; summary of the method: as §3
HUVEC = assay: Antivascular activity in HUVEC cells assessed as disruption of capillary-like network of tubules formation at 0.1 uM by matrigel assay; assay type: functional, cell-based; settings: Homo sapiens
Summary of the method: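 HUVECs (124,000 per well in M200 with growth factors) plated on Matrigel (9.5 mg/mL) that had been set for 60 min at 37 °C. Cells incubated 16 h at 37 °C to form tubule networks. Then treated at 0.01, 0.1 or 1.0 μM and photographed, 9 fields/well with 40x objective.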

[20] = Retention time of the compound by HPLC analysis; assay type: physicochemical
Summary of the method: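 Reversed-phase C18 HPLC (4.6 × 150 mm, 5 μm) at 25 °C with diode-array detection at 190–400 nm. Acetonitrile against water or 0.1% TFA/water. Gradient 10% to 100% acetonitrile over 40 min, or in method C 10% acetonitrile for 5 min then to 100% over 5–25 min, at 1.0 mL/min.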

Leucine aminopeptidase [21] = biological target: T1, Leucine aminopeptidase; assay: Prodrug conversion assessed as porcine leucine aminopeptidase-mediated compound cleavage after 24 hrs using 3.6 units of enzyme by HPLC analysis; assay type: ADME; settings: pig; summary of the method: as §2
MDA-MB-231 [22] = assay: Induction of tumor-specific vascular damage in luciferase expressing human MDA-MB-231 cells xenografted in SCID mouse assessed as reduction in light emission at 15 mg/kg at 4 hrs post dose by bioluminescence imaging assay (reference value: 22%); assay type: functional; settings: MDA-MB-231, 4 h
MDA-MB-231 [23] = assay: Induction of tumor-specific vascular damage in luciferase expressing human MDA-MB-231 cells xenografted in SCID mouse assessed as reduction in light emission at 15 mg/kg at 24 hrs post dose by bioluminescence imaging assay (reference value: 24%); assay type: functional; settings: MDA-MB-231, 24 h
MDA-MB-231 [24] = assay: Induction of tumor-specific vascular damage in luciferase expressing human MDA-MB-231 cells xenografted in SCID mouse assessed as reduction in light emission at 10 mg/kg at 4 hrs post dose by bioluminescence imaging assay (reference value: 22%); assay type: functional; settings: MDA-MB-231, 4 h
MDA-MB-231 [25] = assay: Induction of tumor-specific vascular damage in luciferase expressing human MDA-MB-231 cells xenografted in SCID mouse assessed as reduction in light emission at 10 mg/kg at 24 hrs post dose by bioluminescence imaging assay (reference value: 24%); assay type: functional; settings: MDA-MB-231, 24 h
Leucine aminopeptidase [26] = biological target: T1, Leucine aminopeptidase; assay: Activity at porcine leucine aminopeptidase by HPLC analysis; assay type: ADME; settings: pig; summary of the method: as §2

COc1ccc(/C=C\c2cc(OC)c(OC)c(OC)c2)c(NC(=O)CN)c1NC(=O)CN.Cl.Cl
GI50 [1]: 39300 nM
GI50 (NCI-H460 [2]): > 68500 nM
GI50 [3]: > 64700 nM
GI50 [4]: > 56400 nM
GI50 (NCI-H460 [5]): > 96600 nM
GI50 [6]: > 90400 nM
Drug metabolism (Leucine aminopeptidase [7]): > 95%
Drug metabolism (Leucine aminopeptidase [8]): < 50%

COc1ccc(/C=C\c2cc(OC)c(OC)c(OC)c2)c(N)c1N [listing 1 of 2 here]
GI50 ([9]; Homo sapiens, SK-OV-3, 48 h): 23.5 nM
GI50 (NCI-H460 [10]): 35.9 nM
GI50 [11]: 39.1 nM
Drug metabolism (Leucine aminopeptidase [12]): metabolite_detected
Drug metabolism (Leucine aminopeptidase [13]): metabolite_detected
Drug metabolism (Leucine aminopeptidase [14]): metabolite_detected
IC50 (Tubulin): 1500 nM

COc1ccc(/C=C\c2cc(OC)c(OC)c(OC)c2)c(N)c1N.Cl
GI50 [9]: 22.8 nM
GI50 (NCI-H460 [10]): 124 nM
GI50 [11]: 205 nM
inhibition in vivo at 80 mg/kg (MDA-MB-231 [15]): 95%
inhibition in vivo at 80 mg/kg (MDA-MB-231 [16]): 94%
inhibition in vivo at 80 mg/kg (MDA-MB-231 [17]): 79%
IC50 (Tubulin): 2300 nM

COc1ccc(/C=C\c2cc(OC)c(OC)c(OC)c2)c(N)c1N [listing 2 of 2 here]
inhibition (Tubulin (Bos taurus) [18]): 55% and 46%
inhibition (Tubulin (Bos taurus) [19]): 87% and 86%
Activity (HUVEC): Active

COc1ccc(/C=C\c2cc(OC)c(OC)c(OC)c2)c(N)c1
GI50 [9]: 26.6 nM
GI50 (NCI-H460 [10]; Homo sapiens, NCI-H460, 48 h): 40.1 nM
GI50 ([11]; Homo sapiens, DU-145, 48 h): 33.1 nM
Retention_time [20]: 31.29 min
IC50 (Tubulin): 1100 nM

COc1ccc2c(c1NC(=O)[C@@H](N)CO)CCC=C2c1cc(OC)c(OC)c(OC)c1.Cl
GI50 [9]: 11600 nM
GI50 (NCI-H460 [10]): 18600 nM
GI50 [11]: 26000 nM
Drug metabolism (Leucine aminopeptidase [21]): < 10%
Drug metabolism (Leucine aminopeptidase [8]): < 10%

COc1ccc2c(c1NC(=O)CN)CCC=C2c1cc(OC)c(OC)c(OC)c1.Cl
GI50 [9]: 48.5 nM
GI50 (NCI-H460 [10]): 42 nM
GI50 [11]: 58.5 nM
inhibition in vivo at 15 mg/kg (MDA-MB-231 [22]): 97%
inhibition in vivo at 15 mg/kg (MDA-MB-231 [23]): 90%
inhibition in vivo at 10 mg/kg (MDA-MB-231 [24]): 70%
inhibition in vivo at 10 mg/kg (MDA-MB-231 [25]): 55%
Activity (Leucine aminopeptidase [26]): 15.5 µM/min
Drug metabolism (Leucine aminopeptidase [8]): 100%

COc1ccc2c(c1NC(=O)[C@@H](N)CO)CCCC=C2c1cc(OC)c(OC)c(OC)c1.Cl
GI50 [9]: 47000 nM
Drug metabolism (Leucine aminopeptidase [21]): < 10%
Drug metabolism (Leucine aminopeptidase [8]): < 10%

COc1ccc2c(c1N)CCC=C2c1cc(OC)c(OC)c(OC)c1
Retention_time [20]: 12.1 min

COc1ccc(/C=C/c2cc(OC)c(OC)c(OC)c2)c(NC(=O)CN)c1.Cl
GI50 [1]: 427 nM
GI50 (NCI-H460 [2]): 418 nM
GI50 [3]: 630 nM
GI50 [4]: 426 nM
GI50 (NCI-H460 [5]): 380 nM
GI50 [6]: 674 nM
Drug metabolism (Leucine aminopeptidase [8]): 100%
